# Experimental data reported in the EternaBench riboswitch data.
# Tested on: MS2 coat protein
# Test: apparent Kd, MS2 coat protein; higher = weaker binding; RNA-MaP array; FMN 200 µM where present
# Procedure, shortened: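 The apparent Kd is the median of filtered binding-curve fits, one per cluster, to green signal normalised to red-channel RNA signal and control-cluster median Fmax. The clusters were on Illumina sequencing chips, and stalled E. coli RNA polymerase had transcribed the designs on them. Titration used SNAP-549-labelled MS2 coat protein from 0.7 or 1.5 nM, doubling to 3 µM, without and then with constant ligand, in 100 mM Tris-HCl pH 7.5, 80 mM KCl, 4 mM MgCl2, BSA, DTT, yeast tRNA and Tween-20.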
# [1] = designed as: OFF switch for flavin mononucleotide, no ligand
# [2] = ligand present: flavin mononucleotide, designed as: OFF switch for flavin mononucleotide
# [3] = designed as: ON switch for flavin mononucleotide, no ligand
# [4] = ligand present: flavin mononucleotide, designed as: ON switch for flavin mononucleotide
Sequence,apparent Kd [1],apparent Kd [2],apparent Kd [3],apparent Kd [4]
AGAUCGACUGUGAGGAUAUUGACCGGACGACCCAUCGAGAAGGCACAUGAGGAUCACCCAUGUGAGUCGGUUUA,15.5 nM,17 nM,–,–
AGAUCUCAAUAAGAUCCAAUACGAACAUGAGGAUCACCCAUGUAGGAUAUGCUAGAAGUAGAGUAGCAGAAGGACAAUUACCUU,19.9 nM,19.7 nM,–,–
AGAUGACAAAGUCAUCUCUGACAGACAUGAGGAUCACCCAUGUAGGAUAUGCUACUCAAAGAGUAGCAGAAGGACAUGUGUCUU,32.3 nM,183 nM,–,–
AGAUUCAUGGCCCGUUCGGGCUCACAUGAGGAUCACCCAUGUGAGGAUAUGAUGUACCUGAUUCAUCAGAAGGCGCAUGCGAAA,7.69 nM,20.8 nM,–,–
AGCAACAUGAGGAUCACCCAUGUUGGUUCGAAAACGGACUCACAGGAUAUGCAACGUGAUCGUUUGCAGAAGGGUGCGUCCUCA,–,–,18.4 nM,28.4 nM
AGCAAGAGAGGAUAUACAUAGGAAAAAAAAGUCUGAUCCCUACAUGAGGAUCACCCAUGUAGAAGGCUCUGGCA,69.5 nM,24.7 nM,–,–
AGCACGGGAUUGGAGGAUAUGUUGUUUGCAACAUGAGGAUCACCCAUGUCUGAGGCUGAAAAGCAGCAGAAGGCCGAUACAACCA,–,–,347 nM,71.5 nM
AGCAGACGAGGAUAUAGAUGGAAUGACAUGAGGAUCACCCAUGUGAUCGAUCUAUUGGGUUUAGAAGGUGUCUGCU,15.2 nM,15.4 nM,–,–
AGCAUGGUAGGAUAUACGGAACAUUAGGGUUUGUUAUGUGGACAUGAGGAUCACCCAUGUAGAAGGGCCGUGCA,35.6 nM,67.5 nM,–,–
AGCCACAGAGGAUAUACAUACAUCCAGUGGUAAAGAAUACUACAUGAGGAUCACCCAUGUAGAAGGCUGUGGCA,25.3 nM,145 nM,–,–
AGCGAGGUAGGAUAUACAUGAGGAUCACCCAUGUGCUUGCAUGGCGUGGAACAUCGUAGUAGAAGGGCCGCGCC,20.4 nM,40.2 nM,–,–
AGCGCCAUCGUGAGAUGGCGUAUUACAUGAGGAUCACCCAUGUAGGAUAUCGAUUGCUUUGCAGUCGAGAAGGACAUGUUCUUG,51.5 nM,91.7 nM,–,–
AGCGGCGCGGGCCACCGCAGAACCAGAAGGACAUGAGGAUCACCCAUGUAGCAGAACAGGGCGGUGUAGGAUAUGGCAGGCUCG,29.4 nM,52.3 nM,–,–
AGCUACGUUUCGUAGCAGCUAGGUGAGGAUAUUCAAUUUUUCACAUGAGGAUCACCCAUGUAUGUGAAGAAGGCGCCUAGAAAA,–,–,12.3 nM,4.98 nM
AGCUACGUUUCGUAGCAGUGUCAUCGAGAAGGCUCAAAUACAUGAGGAUCACCCAUGUUAACAUGGGAGGAUAUCGAUGAUACA,–,–,63.6 nM,7.86 nM
AGCUAGUACCGAGGAUAUACGUACAUGAGGAUCACCCAUGUAUACAUGAAUUAAUGAGACUACAUGUAGAAGGCGGUACUAGCA,–,–,51.4 nM,14.2 nM
AGCUAGUCAGGAUAUGCAUACAUGUCAAAAGACGUGAAGGGACAUGAGGAUCACCCAUGUAGAAGGGACUAGCA,40.4 nM,67.9 nM,–,–
AGCUAUUACGAAGGAUAUUGUGACAUGAGGAUCACCCAUGUUUUCAUGAUUAAUUGUGAUCACGUCGAGAAGGUUGUACUAACA,–,–,52.4 nM,54.5 nM
AGCUGACGAGGAUAUACAUGAGGAUCACCCAUGUUGGUUCAGCGACGAUAGUCGCAAUGUAGAAGGUGUCAGCU,126 nM,664 nM,–,–
AGCUGGUGACAGCAAGAAUUUUAACAUGAGGAUCACCCAUGUAGAAGGCUGUACGGUUACCGUACAGAGGAUAUACAUAGAAAG,43.2 nM,62.2 nM,–,–
AGCUGGUGACAGCAUCCAUCAUGACAUGAGGAUCACCCAUGUAGAAGGCUGUACGGUUACCGUACAGAGGAUAUACAAUGAUGG,7.73 nM,8.21 nM,–,–

Sequence,apparent Kd [1],apparent Kd [2],apparent Kd [3],apparent Kd [4]
AGCUGUGGCCGAGGAUAUACAUUCCUAAUCCAUUGCAAAUAGCGAUGGACAUGAGGAUCACCCAUGUAGAAGGCGGUCUCAGCA,561 nM,163 nM,–,–
AGCUGUGGCCGAGGAUAUCACGAACCAUGGAAAACCAUGGAACUCAUACAUGAGGAUCACCCAUGUGAGAAGGCGGUCUCAGCA,34.1 nM,29.6 nM,–,–
AGCUGUGGCCGAGGAUAUCUAAACCUUCAAACCGAAAUAUAAUCGGACAUGAGGAUCACCCAUGUAGAGAAGGCGGUCUCAGCA,13.3 nM,28.8 nM,–,–
AGCUGUGGCCGAGGAUAUCUAUCUCAUAAAACCGAAAUAUAAUCGGACAUGAGGAUCACCCAUGUAGAGAAGGCGGUCUCAGCA,27.6 nM,129 nM,–,–
AGCUGUGGCCGAGGAUAUCUGAAAACUCAAACCGAAAUAUAAUCGGACAUGAGGAUCACCCAUGUAGAGAAGGCGGUCUCAGCA,53 nM,117 nM,–,–
AGGAAGUUAGGAUAUGCUGCUCGUCACUUGCGUGAUGAGUAGCAGAAGGGACAUGAGGAUCACCCAUGUAAAGA,36.8 nM,21.9 nM,–,–
AGGAGGUCAGGAUAUGCAUGGCGGGACUUGCGUCGUGGCGUGCAGAAGGGACAUGAGGAUCACCCAUGUGGAGU,113 nM,139 nM,–,–
AGGAGGUUAGGAUAUGCUGCUCGUCACUUGCGUGAUGAGUAGCAGAAGGAACAUGAGGAUCACCCAUGUAAAAA,30.2 nM,31.9 nM,–,–
AGGAUGUUAGGAUAUCGAAGGUUGUGGCAGGCGGGAAUUUGCGAGAAGGAACAUGAGGAUCACCCAUGUGAAAU,22.9 nM,22.2 nM,–,–
AGGCUUGCCACAGGAUAUGCUGACAUGAGAGAAGCAGAAGGGUGGUCGACGUUUUGGCGACAUGAGGAUCACCCAUGUUAGCGU,–,–,178 nM,28.3 nM
AGGGAGUGAGGAUAUACGAAAUAAAAAGAAGGAAAAAAAGAGUAGAAGGCACAUGAGGAUCACCCAUGUGAGAA,22 nM,19.5 nM,–,–
AGGUGAGCCGUCAGGAUAUGCGUUCCGUAGGGUCAGCAGAAGGGACAUGAGGAUCACCCAUGUUUCGCACGUGG,34.2 nM,71.1 nM,–,–
AGUAAGAUGCAGAAGGUGUCAGCGAGAGCUGCACAUGAGGAUCACCCAUGUUGUCGGUGACGACACAAGGAUAUGCAUCUUACA,–,–,31.4 nM,12.8 nM
AGUAAGAUGCAGAAGGUGUCAGCUAGUGCUACGACAUGAGGAUCACCCAUGUACUAGGUAGAGUACAAGGAUAUGCAUCUUACA,–,–,23 nM,6.15 nM
AGUAAGAUGCAGAAGGUGUUAGCUAGAGCUACGACAUGAGGAUCACCCAUGUACUAGAAACAGUACAAGGAUAUGCAUCUUACA,–,–,18.1 nM,6.28 nM
AGUAAGAUGCAGAAGGUGUUAGCUAGAGCUACGACAUGAGGAUCACCCAUGUACUCAAAACCGUACAAGGAUAUGCAUCUUACA,–,–,9.55 nM,6.26 nM
AGUAAUUACGAAGGAUAUGCGCUCCUCGGGCUCGCAGAAGGUCGUACAUGAGGAUCACCCAUGUGUGAUCGCUCAUAGCCGCAA,93.2 nM,41.4 nM,–,–
AGUACUACAGGAUAUACAUGAGUGAUACUCAUAUCCCUUCUACAUGAGGAUCACCCAUGUAGAAGGGUAGUACA,15.2 nM,11.7 nM,–,–
AGUAGAUCAGGAUAUACAUAAAUGAUAAUUAUGUAAAUUCUACAUGAGGAUCACCCAUGUAGAAGGGAUCUACA,14.4 nM,14 nM,–,–
AGUAGAUCAGGAUAUACAUAAAUGAUAAUUAUGUACCUAAUACAUGAGGAUCACCCAUGUAGAAGGGAUCUACA,14.9 nM,17.9 nM,–,–
AGUCGGAGCAGAGGAUAUACAUGAGGAUCACCCAUGUAAAUGAAAGAUAAGCUGGAAACAGCAAUGUAGAAGGCUGCUCCGACA,19.2 nM,91.6 nM,–,–
